Test results taken from publication PMC12709667 (Journal of Clinical Pharmacology, 2025).

How the values were obtained:
BCRP [1] = target: T1, BCRP (Homo sapiens, UniProt Q9UNQ0); assay: ABC transporter inhibition, inside-out vesicles; assay type: in vitro ADME
T1 sequence (Q9UNQ0 1-655): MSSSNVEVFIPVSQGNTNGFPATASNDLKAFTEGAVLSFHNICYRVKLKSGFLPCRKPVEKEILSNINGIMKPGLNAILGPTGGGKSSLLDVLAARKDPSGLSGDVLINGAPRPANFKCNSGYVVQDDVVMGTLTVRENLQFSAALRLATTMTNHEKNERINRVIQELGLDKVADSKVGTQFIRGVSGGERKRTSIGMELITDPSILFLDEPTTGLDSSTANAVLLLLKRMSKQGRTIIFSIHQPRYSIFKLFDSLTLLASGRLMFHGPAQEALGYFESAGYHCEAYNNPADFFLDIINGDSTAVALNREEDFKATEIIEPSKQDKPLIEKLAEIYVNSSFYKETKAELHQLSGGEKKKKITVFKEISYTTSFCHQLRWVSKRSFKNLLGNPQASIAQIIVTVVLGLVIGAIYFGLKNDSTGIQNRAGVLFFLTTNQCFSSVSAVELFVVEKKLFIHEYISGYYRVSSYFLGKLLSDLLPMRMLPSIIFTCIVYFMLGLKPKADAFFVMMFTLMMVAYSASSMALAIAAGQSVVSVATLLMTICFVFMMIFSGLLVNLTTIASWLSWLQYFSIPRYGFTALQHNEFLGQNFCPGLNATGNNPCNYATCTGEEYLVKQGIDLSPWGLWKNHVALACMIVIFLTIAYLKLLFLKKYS
In short: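 Inhibition of human BCRP transport was measured in inside-out membrane vesicles prepared from cells overexpressing the human ABC transporter.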

OATP1B1 = target: T2, OATP1B1 (Homo sapiens, UniProt Q9Y6L6); assay: Transporter substrate assessment; assay type: in vitro ADME
T2 sequence (Q9Y6L6 1-691): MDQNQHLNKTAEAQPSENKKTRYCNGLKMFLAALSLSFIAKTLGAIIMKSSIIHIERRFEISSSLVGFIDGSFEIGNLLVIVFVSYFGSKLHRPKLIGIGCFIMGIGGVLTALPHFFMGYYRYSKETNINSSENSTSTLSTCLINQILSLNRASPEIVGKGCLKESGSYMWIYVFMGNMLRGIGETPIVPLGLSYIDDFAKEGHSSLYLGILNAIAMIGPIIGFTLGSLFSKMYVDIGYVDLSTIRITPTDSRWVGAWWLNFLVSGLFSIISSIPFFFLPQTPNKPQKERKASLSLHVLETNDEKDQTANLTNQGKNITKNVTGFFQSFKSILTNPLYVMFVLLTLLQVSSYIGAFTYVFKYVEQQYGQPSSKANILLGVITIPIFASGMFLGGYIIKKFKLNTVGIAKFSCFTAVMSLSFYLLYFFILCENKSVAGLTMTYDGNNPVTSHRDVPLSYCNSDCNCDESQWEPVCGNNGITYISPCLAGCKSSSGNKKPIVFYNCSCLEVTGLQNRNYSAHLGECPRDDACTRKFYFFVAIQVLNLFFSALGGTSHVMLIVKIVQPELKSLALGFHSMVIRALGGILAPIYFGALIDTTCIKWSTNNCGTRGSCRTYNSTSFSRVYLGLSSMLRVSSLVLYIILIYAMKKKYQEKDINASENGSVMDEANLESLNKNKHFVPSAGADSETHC

[2] = 28-day Good Laboratory Practice toxicology study; assay type: in vivo, mouse; settings: mice
UGT1A1 [3] = target: T3, UGT1A1 (Homo sapiens, UniProt P22309); assay: Phase 2 enzyme substrate assessment; assay type: in vitro ADME
T3 sequence (P22309 26-533): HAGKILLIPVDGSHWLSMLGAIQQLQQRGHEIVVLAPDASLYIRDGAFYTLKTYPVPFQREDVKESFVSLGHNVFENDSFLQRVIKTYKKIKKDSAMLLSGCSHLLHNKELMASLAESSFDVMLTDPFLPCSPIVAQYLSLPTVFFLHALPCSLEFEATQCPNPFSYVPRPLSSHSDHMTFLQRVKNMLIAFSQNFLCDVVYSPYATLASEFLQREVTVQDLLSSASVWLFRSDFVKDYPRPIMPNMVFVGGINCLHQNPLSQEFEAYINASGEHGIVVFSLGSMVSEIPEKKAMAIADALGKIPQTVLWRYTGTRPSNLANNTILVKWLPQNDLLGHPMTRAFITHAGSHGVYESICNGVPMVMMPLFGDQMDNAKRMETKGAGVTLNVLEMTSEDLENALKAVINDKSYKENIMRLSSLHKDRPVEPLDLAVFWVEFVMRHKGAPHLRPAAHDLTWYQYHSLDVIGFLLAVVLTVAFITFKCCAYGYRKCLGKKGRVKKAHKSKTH

UGT1A1 [4] = target: T3, UGT1A1; assay: DDI perpetrator study: dolutegravir probe; assay type: in vivo; settings: miricorilant 400 mg once daily as perpetrator
CYP3A5 = CYP3A5 (Homo sapiens, UniProt P20815); assay: Cytochrome P450 inhibition; assay type: in vitro ADME
UGT1A1 [5] = target: T3, UGT1A1; assay: Phase 2 enzyme inhibition; assay type: in vitro ADME
BCRP [6] = target: T1, BCRP; assay: Transporter substrate assessment; assay type: in vitro ADME
CYP2B6 [7] = target: T4, CYP2B6 (Homo sapiens, UniProt P20813); assay type: in vitro ADME
T4 sequence (P20813 1-491): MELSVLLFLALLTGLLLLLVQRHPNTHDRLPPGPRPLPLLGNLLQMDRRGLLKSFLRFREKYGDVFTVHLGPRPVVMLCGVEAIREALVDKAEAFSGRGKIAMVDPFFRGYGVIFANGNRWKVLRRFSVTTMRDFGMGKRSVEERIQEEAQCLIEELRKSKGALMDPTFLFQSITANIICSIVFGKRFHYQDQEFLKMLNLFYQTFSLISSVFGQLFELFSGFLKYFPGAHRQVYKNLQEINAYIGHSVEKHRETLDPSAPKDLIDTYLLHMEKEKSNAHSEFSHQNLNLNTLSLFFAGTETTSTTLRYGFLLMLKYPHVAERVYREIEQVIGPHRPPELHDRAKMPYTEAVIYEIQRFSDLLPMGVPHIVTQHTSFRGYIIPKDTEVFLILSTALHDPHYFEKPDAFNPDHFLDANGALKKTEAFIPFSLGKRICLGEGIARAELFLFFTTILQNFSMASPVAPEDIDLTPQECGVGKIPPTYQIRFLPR

CYP2B6 [8] = assay type: in vitro ADME, human; settings: up to 10 µM, three donors
CYP3A4 = assay type: in vitro ADME, human; settings: up to 10 µM

Sequence of CYP3A5 (P20815 whole entry): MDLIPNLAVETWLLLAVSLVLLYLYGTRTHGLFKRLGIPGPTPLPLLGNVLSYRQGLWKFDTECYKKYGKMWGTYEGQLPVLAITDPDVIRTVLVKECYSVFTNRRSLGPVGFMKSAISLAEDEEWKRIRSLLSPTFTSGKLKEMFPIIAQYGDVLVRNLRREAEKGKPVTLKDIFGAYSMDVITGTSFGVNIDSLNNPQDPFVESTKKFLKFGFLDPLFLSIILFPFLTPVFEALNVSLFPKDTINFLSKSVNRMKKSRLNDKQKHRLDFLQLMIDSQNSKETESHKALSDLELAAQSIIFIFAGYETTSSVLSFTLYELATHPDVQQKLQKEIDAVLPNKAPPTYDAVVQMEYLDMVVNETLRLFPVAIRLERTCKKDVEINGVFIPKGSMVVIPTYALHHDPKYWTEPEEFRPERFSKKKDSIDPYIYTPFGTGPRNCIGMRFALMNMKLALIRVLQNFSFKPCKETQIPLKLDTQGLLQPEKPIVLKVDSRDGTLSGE

Structure (SMILES): O=c1[nH]c(=O)c(Cc2cccc(C(F)(F)F)c2)c([C@H]2CC[C@H](c3ccccc3)CC2)[nH]1 [miricorilant]
- IC50 (BCRP [1]): 480 nM
- Substrate of OATP1B1 (OATP1B1): not a substrate
- adverse effects in 28‐day toxicology study [2]: No adverse effects
- Substrate of UGT1A1 (UGT1A1 [3]): not a substrate
- clinical inhibition of UGT1A1 (UGT1A1 [4]): does not inhibit
- inhibition of CYP3A5 (CYP3A5): No inhibition
- IC50 (UGT1A1 [5]): 1400 nM
- Substrate of BCRP (BCRP [6]): not a substrate
- inhibition of CYP2B6 (CYP2B6 [7]): No inhibition
- induction of CYP2B6 (CYP2B6 [8]): no induction
- highest observed CYP3A4 induction (CYP3A4; one of three donors, concentration-dependent): 6.5 fold
- CYP3A4 induction (CYP3A4; two of three donors): no indication of CYP3A4 induction
